Rows were chosen to be rich in hits. Some 2.2% of all compounds tested hit in one or more screens of this group.
MT stabilize HCS: microtubule stabilizers in HeLa cells, primary screen, imaging, high-content imaging; HeLa tubulin immunostaining HCS, 24 h; share of cells brighter than vehicle mean+2SD; % tubulin-high responders, % at 10 µM; 0.83% of 200,000 active;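 active = plate Z-score above 3 for both tubulin-high and condensed-nucleus cell shares, with cell loss under 80%, at 10 µM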;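 also: anti alpha tubulin signal scored within the nucleus-defined area of each cell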
Ba/F3 V617F tox: reduced viability of JAK2V617F-dependent Ba/F3 cells, primary screen, JAK2V617F inhibitor project, cell-based, Ba/F3 EpoR-JAK2V617F, luminescence | ATP luminescence | inhibition, % at 5.6 µM | 1.1% of 220,000 active | AID 1446, 2008;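 active = inhibition above the campaign mean plus 3 SD over all tested compounds, cut at about 24% in these data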;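 also: cytokine-independent growth of Ba/F3 cells driven by EpoR plus mutant JAK2; 0% = DMSO-treated cells and 100% = JAK inhibitor I control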
b-catenin transl: modulators of beta-catenin nuclear translocation, primary screen, imaging, HeLa cells, immunofluorescence, high-content | nuclear translocation activity, % at 5 µM | 0.3% of 190,000 active | AID 1665, 2009;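 active = nuclear translocation activity above 50% at 5 µM, with a well cell count of 50 or more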;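 also: per-cell ratio of nuclear to cytoplasmic median beta-catenin stain intensity; plate controls were DMSO negative control for no effect and GSK-3 inhibitor IX positive control for full effect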
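Technique: fluorescence imaging of beta-catenin antibody stain plus DAPI / Material: human HeLa cell line / Incubation: compound treatment 24 h, 37°C, 5% CO2 / Read-out basis: % activation of per-cell nuclear versus cytoplasmic median beta-catenin signal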
BaF3 parental: parental Ba/F3 cell viability inhibition, counter-screen for JAK2V617F inhibitor project, murine pro-B, CellTiter-Glo luminescence; inhibition, % at 5.6 µM; CellTiter-Glo ATP luminescence; AID 1486, 2009; 1.1% of 220,000 active;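 active = inhibition above a per-campaign cutoff, the mean inhibition of all tested compounds plus 3 SD, cut at about 27% in these data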;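 also: 0% = DMSO wells and 100% = JAK Inhibitor I control wells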
IEC-6 tox: cytotoxicity in IEC-6 intestinal epithelial cells, primary screen, cytotoxicity control for KLF5 inhibitor project, cell-based, luminescence; 0.78% of 290,000 active; AID 1825, 2009; inhibition, % at 5 µM; IEC-6 cytotoxicity, luminescence viability; in the data active = inhibition above about 22%;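 also: 0% = plate median of test compound wells and 100% = cytotoxic reference compound wells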
APP 5UTR inh: inhibitors of APP translation via 5'UTR reporter, primary screen, APP 5'UTR luciferase, SH-SY5Y cells | SH-SY5Y APP 5'UTR-luciferase reporter, luminescence | inhibition, % at 2 µM | 0.82% of 190,000 active | AID 1285, 2008;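 active = inhibition above a set limit, derived from the sample mean plus 3 SD, cut at about 45% in these data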
* = called active by the depositor; nt = not tested or not shown.

SMILES	MT stabilize HCS	Ba/F3 V617F tox	b-catenin transl	BaF3 parental	IEC-6 tox	APP 5UTR inh
Cc1ccc(SCC(=O)Nc2ccccc2C(=O)O)cc1	1.5	0.0	-12.3	7.6	-1.8	-13.6
N#CC1=C(SCC(=O)c2ccc(Br)cc2)NC2=C(C(=O)CCC2)C1c1ccco1 (centres undefined)	31.7*	1.2	46.7	2.2	2.6	67.1*
CCOC(=O)C1=C(C)N=C2SC=C(C)N2C1c1ccc(OC)cc1 (centres undefined)	12.2*	-1.6	15.8	6.1	0.7	5.4
Cc1ccc(-n2ncc3c(SCc4ccccn4)ncnc32)c(C)c1	3.3	11.6	5.2	34.9*	1.3	-2.0
COc1ccc2cc(S(=O)(=O)NCc3cccnc3)ccc2c1	nt	nt	nt	nt	1.3	nt
COC(=O)Nc1ccc(S(=O)(=O)N2CCCCC2C(=O)O)cc1 (centres undefined)	3.3	-3.0	-3.4	4.6	0.6	2.6
CN1CCN(C(=O)c2ccccc2NC(=O)c2cccc(Cl)c2)CC1	nt	nt	nt	nt	-0.9	nt
Cc1cc(C)cc(C(=O)N(CCc2ccccc2)C2CC3CCC(C2)N3C)c1 (centres undefined)	nt	nt	nt	nt	5.1	nt
Cc1cccc(C(C)C)c1NS(=O)(=O)c1cn(C)nc1C	nt	nt	nt	nt	1.3	nt
CC12CN(NC(=O)c3ccccc3F)C3(C#N)CC1CCC23C (centres undefined)	1.6	4.6	-4.5	90.0*	3.5	-6.7
Cc1ccc(-n2nc(C(=O)N3CCOCC3)cc2-c2ccc(Cl)cc2)cc1	0.7	-0.5	-4.4	3.0	-3.9	-19.0
COc1ccc(NS(=O)(=O)c2ccc(N3CCOCC3)c(NC(=O)c3ccc(OC)cc3)c2)cc1	3.2	41.5*	-2.4	42.1*	5.7	-4.2
CC(C(=O)c1ccc(-c2ccccc2)cc1)[n+]1ccccc1 (centres undefined)	4.0	47.0*	1.1	63.6*	-1.4	1.7
COc1ccc(/C=C/C(=O)NC(=S)Nc2ccc(Br)cn2)cc1	nt	nt	nt	nt	-5.8	nt
CN1/C(=C\C=N\NC(=O)c2cccnc2)C(C)(C)c2ccccc21	4.8	37.5*	-1.4	42.9*	1.1	19.2
COC(=O)c1cc(S(=O)(=O)Nc2ccc(C)cn2)c[nH]1	nt	nt	nt	nt	12.9	nt
Nc1nonc1C(=O)N/N=C\c1cc2c(cc1Cl)OCO2	nt	nt	nt	nt	6.3	nt
Nc1ncnc2c1ncn2[C@H]1C[C@H](O)[C@@H](CO)O1	1.6	0.7	-6.6	9.4	4.9	-4.1
COc1ccc2c(c1)c1ccc3c(c1n2C)C(=O)C=CC3=O	nt	57.6*	1.7	34.8*	6.0	nt
CCOC(=O)N1CCC(NC(=O)c2ccc3c(c2)sc2nc(-c4ccc(OC)cc4)cn23)CC1	3.7	0.4	0.3	27.5*	2.5	-0.7
CC(O)CNc1nc2c(c(=O)n(C)c(=O)n2C)n1Cc1cccc(C(F)(F)F)c1 (centres undefined)	3.2	-1.5	0.1	3.9	4.7	-7.3
Cc1ccn(CCNC(=O)C2CCC(=O)N(Cc3ccc(Cl)cc3)C2)n1 (centres undefined)	nt	nt	nt	nt	-1.1	nt
Cc1ccc(C(=O)C[n+]2cc(-c3ccc(C)cc3)n3c2CCCCC3)cc1	2.0	102.1*	-0.6	88.9*	19.6	-3.7
CC[n+]1c(/C=C/C=C/N(C(C)=O)c2ccccc2)sc2cc(OC)ccc21	73.1*	0.2	164.6*	5.2	-4.1	34.2
COc1ccc(C(C)(C)NC(=O)C2CCC(=O)N(CCCN3CCCC3=O)C2)cc1 (centres undefined)	nt	nt	nt	nt	-1.7	nt
SMILES	MT stabilize HCS	Ba/F3 V617F tox	b-catenin transl	BaF3 parental	IEC-6 tox	APP 5UTR inh
Cc1cc(NC(=O)COC(=O)c2ccc(S(=O)(=O)N3CCCc4ccccc43)cc2)no1	34.5*	62.6*	69.9*	49.4*	2.2	92.2*
CCOc1ccccc1N1CCN(CC(O)COC2CCCc3ccccc32)CC1 (centres undefined)	nt	nt	nt	nt	0.1	nt
Cc1cc(Sc2nnc(N)s2)c2ccccc2n1	nt	96.1*	3.3	76.8*	18.2	nt
O=S(Cc1ccccc1)CC(O)(c1ccc(Cl)cc1)c1ccc(Cl)cc1 (centres undefined)	3.0	3.2	0.9	7.0	7.8	-10.1
O=C(NC1CCCCC1)C1CCCN1S(=O)(=O)c1ccc(Cl)cc1 (centres undefined)	nt	nt	nt	nt	0.4	nt
Cc1cccc(/C=N/NC(=O)c2cc(C3CC3)nc3ccccc23)n1	nt	nt	nt	nt	0.5	nt
C=CCn1cc(C(=O)N2CCN(C)CC2)c(=O)c2cc(S(=O)(=O)N(CC)CC)ccc21	nt	nt	nt	nt	-5.1	nt
CCCn1c(=S)[nH]c2sc3c(c2c1=O)CCCC3	nt	nt	nt	nt	3.7	nt
COc1ccc(OC)c(C2C3=C(COC3=O)Nc3cc4c(cc32)OCO4)c1 (centres undefined)	10.2	96.1*	111.2*	91.5*	93.8*	94.8*
COc1ccc2[nH]c3c(NCCC4=CCCCC4)ncnc3c2c1	4.3	63.8*	0.9	75.1*	20.3	-74.7
Cc1cc(C(N)=O)c2ccccc2n1	3.6	1.5	-4.0	1.5	-0.1	9.6
CCCOCCOC(=O)c1[nH]c2c(c1C)C(=O)CC(c1cc(OC)ccc1OC)C2 (centres undefined)	11.2*	2.4	3.9	2.4	1.2	43.9
CCc1ccc(NC(=O)CC2C(=O)N(c3ccc(C)cc3)C(=O)N2CCc2ccncc2)cc1 (centres undefined)	1.9	2.4	-2.3	1.9	-1.2	7.7
COc1ccc2nc(NC(=O)CSc3nc(C)cc(=O)[nH]3)sc2c1	2.4	-0.8	-0.3	3.3	-11.1	60.1*
CCOc1ccc(S(=O)(=O)N(C(=O)c2ccco2)c2cc3sc(=O)oc3c3ccccc23)cc1	19.1*	-1.7	0.4	5.3	1.2	-11.6
COc1ccc(-c2nnc(SCc3nc4ccccc4c(=O)[nH]3)o2)cc1	nt	-0.1	-0.8	52.6*	1.5	nt
O=C1CCN(Cc2ccc(O)cc2)CCN1CCO	nt	nt	nt	nt	-3.2	nt
CN(C)c1ccc(N=C/C=C2\N(C)c3ccccc3C2(C)C)cc1	0.9	2.4	nt	10.6	2.6	-142.8
O=C(NCc1cccnc1)NC1(C(F)(F)F)Oc2ccc(Cl)cc2O1 (centres undefined)	7.1	52.1*	-0.5	38.6*	1.9	21.5
CC(C)(C)c1ccc(-c2nc(C=O)c3ccccn23)cc1	2.4	0.2	0.8	2.6	5.2	-4.2
COc1cccc2c(SCC(=O)N/N=C/c3ccccc3)cc(C)nc12	3.5	4.7	8.0	15.1	3.6	-9.9
CC(C)C(=O)Nc1c2c(nc3c1CCC3)CCCC2	1.5	1.0	-7.6	10.1	0.4	11.5
CCCCCOc1ccc(Br)cc1CSC(=N)N	13.6	59.8*	89.1*	47.4*	49.4*	62.8*
COc1ccc(NC(=O)Cn2nnc(-c3ccccc3NS(=O)(=O)c3ccc(OC)cc3)n2)cc1	5.8	77.8*	nt	66.2*	45.7*	89.2*

Compound activity deposited in PubChem by several laboratories.
